Reference: ChEMBL document CHEMBL3124822, “Discovery of a rapidly metabolized, long-acting β(2) adrenergic receptor agonist with a short onset time incorporating a sulfone group suitable for once-daily dosing” (J Med Chem, 2014)

How the values were obtained:
[1] = molecular target: Beta-2 adrenergic receptor (Homo sapiens, UniProt P07550); assay: Agonist activity at human beta2 adrenoceptor transfected in CHO cells assessed as cyclic AMP accumulation after 45 mins by fluorescence polarization assay; type: functional, cell-based
[2] = molecular target: Beta-3 adrenergic receptor (Homo sapiens, UniProt P13945); assay: Agonist activity at human beta3 adrenoceptor transfected in CHO cells assessed as cyclic AMP accumulation after 45 mins by fluorescence polarization assay; type: cell-based
[3] = molecular target: Beta-1 adrenergic receptor (Homo sapiens, UniProt P08588); assay: Agonist activity at human beta1 adrenoceptor transfected in CHO cells assessed as cyclic AMP accumulation after 45 mins by fluorescence polarization assay; type: cell-based
[4] = Plasma concentration in Sprague-Dawley rat at 1261 ug/kg/day measured on day 7 by 7-day snout-only inhalation assay; type: ADME; settings: inhaled, 1.261 mg/kg
Method in brief: (§1)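 Sprague–Dawley male rats exposed snout-only to a dry powder formulation of the 4-biphenylsulfonic acid salt for 7 days at 181, 344, 703 and 1261 (μg/kg)/day (measured aerosol 5.1, 9.8, 19.9, 35.7 μg/L). Assessed clinically, with body weight, hematology, biochemistry and respiratory tract evaluation. Plasma exposure measured on day 7 as ng·h/mL.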

[5] = Stability of the compound in solid state; type: physicochemical
Rattus norvegicus [6] = assay: Toxicity in Sprague-Dawley rat assessed as hematology at 181 to 1261 ug/kg/day by 7-day snout-only inhalation assay; type: organism-based; settings: in vivo, inhaled_or_intranasal; method in brief: as §1
Rattus norvegicus [7] = assay: Toxicity in Sprague-Dawley rat assessed as minimal irritancy in nasal cavity at 703 to 1261 ug/kg/day by 7-day snout-only inhalation assay; type: organism-based; settings: in vivo, inhaled_or_intranasal; method in brief: as §1
[8] = Stability of the compound in solution state; type: physicochemical
Rattus norvegicus [9] = assay: Toxicity in Sprague-Dawley rat at 181 to 1261 ug/kg/day by 7-day snout-only inhalation assay; type: organism-based; settings: in vivo, inhaled_or_intranasal; method in brief: as §1
L5178Y [10] = assay: Genotoxicity against mouse L5178Y cells; type: toxicity, cell-based
Method in brief: (§2)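 Acetate and 4-biphenylsulfonate salts screened in Ames and mouse lymphoma L5178Y assays, with and without a rat liver metabolic activation system.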

[11] = Solubility of the compound in water; type: physicochemical
Rattus norvegicus [12] = assay: Toxicity in Sprague-Dawley rat assessed as minimal irritancy in laryngeal region at 703 to 1261 ug/kg/day by 7-day snout-only inhalation assay; type: organism-based; settings: in vivo, inhaled_or_intranasal; method in brief: as §1
Rattus norvegicus [13] = assay: Toxicity in Sprague-Dawley rat assessed as body weight change at 181 to 1261 ug/kg/day by 7-day snout-only inhalation assay; type: organism-based; settings: in vivo, inhaled_or_intranasal; method in brief: as §1
L5178Y [14] = assay: Genotoxicity against mouse L5178Y cells in presence of rat liver metabolic activation system; type: toxicity, cell-based; method in brief: as §2
Salmonella typhimurium [15] = assay: Genotoxicity in Salmonella typhimurium by Ames assay; type: toxicity, organism-based; settings: salmonella enterica subsp. enterica serovar typhimurium; method in brief: as §2
Salmonella typhimurium [16] = assay: Genotoxicity in Salmonella typhimurium by Ames assay in presence of rat liver metabolic activation system; type: toxicity, organism-based; settings: salmonella enterica subsp. enterica serovar typhimurium; method in brief: as §2
Cavia porcellus [17] = assay: Bronchodilatory activity in guinea pig assessed as duration of action of inhibition of histamine-induced bronchoconstriction at EC90 administered via nebulization 2 mins prior to histamine challenge; type: functional
Method in brief: (§3)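 Conscious guinea pigs, n = 24 per group, given test agonist as a nebulized solution in dimethylacetamide–saline vehicle (2 min nebulization) before histamine (10 mM, nebulized 1.3 min) in a whole-body plethysmograph. PenH recorded for 15 min as index of airway obstruction. Dose expressed as nebulizer concentration; duration taken as time to 50% recovery.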

Cavia porcellus [18] = assay: Bronchodilatory activity in guinea pig assessed as inhibition of histamine-induced bronchoconstriction administered via nebulization 2 mins prior to histamine challenge; type: functional; method in brief: as §3
[19] = Oral absorption in Han Wistar rat at 2 mg/kg up to 7 hrs by LC-MS/MS analysis; type: ADME, organism-based; set-up: dose 2 mg/kg; settings: in vivo, read-out: Fa
Method in brief: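 Rat oral absorption from hepatic portal vein plasma, corrected for systemic circulation levels, after β-glucuronidase treatment of samples (deconjugated HPV model). Expressed as h·ng/mL.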

Chain of Beta-1 adrenergic receptor (P08588 whole entry): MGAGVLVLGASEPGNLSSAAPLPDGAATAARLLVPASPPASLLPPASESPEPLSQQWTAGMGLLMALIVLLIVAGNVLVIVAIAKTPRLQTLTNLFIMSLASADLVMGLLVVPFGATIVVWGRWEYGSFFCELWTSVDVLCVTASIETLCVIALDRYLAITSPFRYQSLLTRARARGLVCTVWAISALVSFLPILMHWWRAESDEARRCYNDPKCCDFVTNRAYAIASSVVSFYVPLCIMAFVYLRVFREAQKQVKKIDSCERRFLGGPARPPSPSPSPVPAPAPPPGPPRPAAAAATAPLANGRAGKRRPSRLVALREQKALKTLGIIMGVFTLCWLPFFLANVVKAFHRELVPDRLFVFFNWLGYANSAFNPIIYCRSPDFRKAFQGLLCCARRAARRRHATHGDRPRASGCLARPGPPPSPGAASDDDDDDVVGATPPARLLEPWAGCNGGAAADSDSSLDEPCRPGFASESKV
Chain of Beta-2 adrenergic receptor (P07550 whole entry): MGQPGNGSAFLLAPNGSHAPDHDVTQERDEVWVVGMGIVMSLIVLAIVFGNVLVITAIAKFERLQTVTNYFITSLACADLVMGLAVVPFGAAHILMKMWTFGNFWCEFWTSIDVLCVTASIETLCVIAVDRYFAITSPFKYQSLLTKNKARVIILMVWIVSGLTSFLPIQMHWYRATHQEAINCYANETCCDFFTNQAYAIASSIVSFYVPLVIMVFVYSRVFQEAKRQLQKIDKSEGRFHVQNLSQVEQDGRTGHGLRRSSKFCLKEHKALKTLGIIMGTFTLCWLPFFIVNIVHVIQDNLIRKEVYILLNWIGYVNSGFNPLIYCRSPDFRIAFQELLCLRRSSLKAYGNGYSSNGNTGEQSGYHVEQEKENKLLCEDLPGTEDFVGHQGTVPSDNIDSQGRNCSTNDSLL
Chain of Beta-3 adrenergic receptor (P13945 whole entry): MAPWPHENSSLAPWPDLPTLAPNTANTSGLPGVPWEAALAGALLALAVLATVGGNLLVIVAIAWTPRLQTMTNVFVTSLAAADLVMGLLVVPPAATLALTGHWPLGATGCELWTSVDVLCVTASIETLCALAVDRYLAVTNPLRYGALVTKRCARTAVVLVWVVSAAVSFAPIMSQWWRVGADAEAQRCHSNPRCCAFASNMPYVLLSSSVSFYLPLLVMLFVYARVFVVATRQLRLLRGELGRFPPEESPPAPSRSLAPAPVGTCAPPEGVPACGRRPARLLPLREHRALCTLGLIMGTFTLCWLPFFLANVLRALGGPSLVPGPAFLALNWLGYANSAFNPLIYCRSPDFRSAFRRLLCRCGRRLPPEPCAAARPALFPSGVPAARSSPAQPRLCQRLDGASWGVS

EC50 [1] [nM]	EC50 [2] [nM]	EC50 [3] [nM]	Structure (SMILES)	other results
0.501	316	158	Cc1cc(CCCCOCCCCCCNC[C@H](O)c2ccc(O)c(CO)c2)cc(S(=O)(=O)C2CCCC2)c1	
20	3980	6310	CS(=O)(=O)c1ccc(CCCCOCCCCCCNC[C@H](O)c2ccc(O)c(CO)c2)cc1	
			O=S(=O)(O)c1ccc(-c2ccccc2)cc1.O=S(=O)(c1cccc(CCCCOCCCCCCNC[C@H](O)c2ccc(O)c(CO)c2)c1)C1CCCC1	AUC [4]: 146 ng·h/mL; Stability [5]: Stable; Activity (Rattus norvegicus [6]): Non-toxic; Activity (Rattus norvegicus [7]): Non-toxic; Stability [8]: Unstable; Activity (Rattus norvegicus [9]): Non-toxic; Activity (L5178Y [10]): Non-toxic; solubility [11]: < 10 µg/mL; Activity (Rattus norvegicus [12]): Non-toxic; Activity (Rattus norvegicus [13]): Non-toxic; Activity (L5178Y [14]): Non-toxic; Activity (Salmonella typhimurium [15]): Non-toxic; Activity (Salmonella typhimurium [16]): Non-toxic
			CC(=O)O.OCc1cc(C(O)CNCCCCCCOCCCCc2ccccc2)ccc1O (configuration not stated)	Time (Cavia porcellus [17]): 13 h; EC90 (Cavia porcellus [18]): 50000 nM
1.58	251	251	O=S(=O)(c1cccc(CCCCOCCCCCCNC[C@H](O)c2ccc(O)c(CO)c2)c1)C1CCCCC1	
			OCc1cc(C(O)CNCCCCCCOCCCCc2ccccc2)ccc1O (configuration not stated) [SALMETEROL]	AUC at 7 h [19]: 252 ng·h/mL
1	398	501	O=S(=O)(c1cccc(CCCCOCCCCCCNC[C@H](O)c2ccc(O)c(CO)c2)c1)C1CC=CC1	
39.8	2510	2000	O=S1(=O)CCCc2ccc(CCCCOCCCCCCNC[C@H](O)c3ccc(O)c(CO)c3)cc21	
7.94	2000	2000	O=S1(=O)CCc2ccc(CCCCOCCCCCCNC[C@H](O)c3ccc(O)c(CO)c3)cc21	
31.6	398	1000	O=S(=O)(c1ccc(CCCCOCCCCCCNC[C@H](O)c2ccc(O)c(CO)c2)cc1)C1CCCC1	
